Published values of several laboratories.
Protocols differ between the studies behind these lines.
Medium: Caco-2

SMILES	conditions	quantity	result
C/N=c1\nc(-c2ccccc2)n(-c2ccccc2)s1	20 µM, 95 min	Papp A→B	38.9 ×10⁻⁶ cm/s
COc1ccc2c(c1)[C@]13CCCC[C@@H]1[C@H](C2)N(C)CC3	10 µM, pH 6.5	Papp A→B	34.9 ×10⁻⁶ cm/s
O=C(CCCN1CCC2(CC1)C(=O)NCN2c1ccccc1)N(CC1CCCCC1)c1ccccc1		Papp B→A	6.8 ×10⁻⁶ cm/s
CC[C@@]1(O)C(=O)OCc2c1cc1n(c2=O)Cc2cc3ccccc3nc2-1	100 µM, 105 min	Papp A→B	36 ×10⁻⁶ cm/s
C[C@]12C[C@@H](O)[C@H]3[C@@H](CC[C@]4(O)C[C@@H](O)C[C@@H](O)[C@]34CO)[C@@]1(O)CC[C@@H]2c1cn(Cc2ccccc2)nn1	1 h, pH 6.5	Papp A→B	0.19 ×10⁻⁶ cm/s
N=c1c2c(-c3ccccc3)c(-c3ccccc3)n(Cc3ccccc3)c2ncn1[C@H]1CC[C@H](O)CC1	3 µM, 2 h, pH 7.4	Papp A→B	0.2 ×10⁻⁶ cm/s
C[C@H]1O[C@@H](O[C@H]2[C@@H](O)C[C@H](O[C@H]3[C@@H](O)C[C@H](O[C@H]4CC[C@@]5(C)[C@H](CC[C@@H]6[C@@H]5C[C@@H](O)[C@]5(C)[C@@H](C7=CC(=O)OC7)CC[C@]65O)C4)O[C@@H]3C)O[C@@H]2C)C[C@H](O)[C@@H]1O	10 µM, 1 h, pH 7.4	Papp A→B	4.28 ×10⁻⁶ cm/s
COc1cc2c(c(OC)c1OC)-c1ccc(OC)c(=O)cc1[C@@H](NC(C)=O)CC2		Papp A→B	0.2 ×10⁻⁶ cm/s
